# Assay results collected from several papers.
# Compare with care: the assays were run in different laboratories.
# Target: 3-phosphoinositide-dependent protein kinase 1 (PDPK1, Homo sapiens, UniProt O15530)
# Residues used in one study (O15530 1-556): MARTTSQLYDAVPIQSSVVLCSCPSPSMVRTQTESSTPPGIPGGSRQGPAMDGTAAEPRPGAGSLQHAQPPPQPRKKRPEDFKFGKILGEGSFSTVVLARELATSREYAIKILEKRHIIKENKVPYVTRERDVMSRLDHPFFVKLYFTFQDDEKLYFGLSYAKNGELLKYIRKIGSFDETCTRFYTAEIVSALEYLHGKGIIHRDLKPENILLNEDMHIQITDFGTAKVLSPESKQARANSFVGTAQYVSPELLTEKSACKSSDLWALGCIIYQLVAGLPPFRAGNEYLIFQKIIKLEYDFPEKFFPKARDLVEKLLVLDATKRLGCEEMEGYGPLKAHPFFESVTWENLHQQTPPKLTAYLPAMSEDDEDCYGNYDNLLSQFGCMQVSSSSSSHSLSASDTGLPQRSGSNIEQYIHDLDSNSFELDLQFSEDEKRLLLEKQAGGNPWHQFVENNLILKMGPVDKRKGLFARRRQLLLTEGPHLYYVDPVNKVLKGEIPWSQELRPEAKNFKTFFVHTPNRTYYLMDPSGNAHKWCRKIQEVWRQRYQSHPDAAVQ
Compound,assay,setting,measurement,value
CN1CCN(C(=O)c2ccc(NC(=O)Nc3ccc(N(C)c4ccnc(Nc5ccc(CS(C)(=O)=O)cc5)n4)cc3)cc2)CC1,binding,1 µM,remaining binding,68%
N#Cc1ccc(NC(=O)Nc2ccccc2)cc1,"cell-free assay, competition with immobilised ligand",25 µM,remaining binding,100%
C1=C/COCc2cc(ccc2OCCN2CCCC2)Nc2nccc(n2)-c2cccc(c2)COC/1,binding,0.1 µM,remaining binding,100%
CO[C@@H]1[C@H](N(C)C(=O)c2ccccc2)C[C@H]2O[C@]1(C)n1c3ccccc3c3c4c(c5c6ccccc6n2c5c31)C(=O)NC4,"enzyme activity, inhibitor",1 µM,inhibition,73%
CCCCC(=O)Nc1ccc(-c2ccc3ncn(CCC)c(=O)c3c2)cn1,"binding, competition with immobilised ligand",0.5 µM,remaining binding,100%
Cc1cc(O)c(-c2ccc([C@@H](C)CN(C)C)cc2)c2c1[nH]c(=O)c1sccc12,"enzyme activity, inhibitor",0.1 µM,inhibition,4.15%
CC(C)S(=O)(=O)c1ccc2nccc(Nc3ccc4sc(C5CCCC5)nc4c3)c2c1,"enzyme activity, inhibitor",1 µM,activity vs control,118%
C[C@H]1CC[C@H](n2c3cnccc3c3cnc(Nc4ccc5c(n4)CCN(C(=O)CO)C5)nc32)CC1,cell-free assay,1 µM,remaining signal,100%
COc1ccc2oc(-c3ccc4nc(N)oc4c3)c/c(=N\c3ccccc3NC(=O)CCN)c2c1,binding,1 µM,remaining binding,100%
C=CC(=O)N1CCC([C@@H]2CCNc3c(C(N)=O)c(-c4ccc(Oc5ccccc5)cc4)nn32)CC1,"enzyme activity, inhibitor",1 µM,inhibition,18%
C#Cc1cnc(Nc2ccnc(CO)c2)nc1Nc1ccccc1S(C)(=O)=NC#N (centres unmarked),cell-free assay,1 µM,remaining signal,100%
